Assay results: paper PMC3578163 (Chemical research in toxicology, 2013)
Like-named read-outs stand apart in the source and are kept apart here.

What was measured:
hpol ι^1–446 = target: T1, hpol ι^1–446 (Homo sapiens, UniProt Q9UNA4); experiment: polymerase-catalyzed primer extension; assay type: biochemical; conditions: read-out: IC50 for inhibition of DNA polymerase activity; all four dNTPs 0.25 mM, MgCl2 5 mM; 20 nM enzyme, 200 nM DNA, 37 °C
T1 sequence (Q9UNA4 1-446): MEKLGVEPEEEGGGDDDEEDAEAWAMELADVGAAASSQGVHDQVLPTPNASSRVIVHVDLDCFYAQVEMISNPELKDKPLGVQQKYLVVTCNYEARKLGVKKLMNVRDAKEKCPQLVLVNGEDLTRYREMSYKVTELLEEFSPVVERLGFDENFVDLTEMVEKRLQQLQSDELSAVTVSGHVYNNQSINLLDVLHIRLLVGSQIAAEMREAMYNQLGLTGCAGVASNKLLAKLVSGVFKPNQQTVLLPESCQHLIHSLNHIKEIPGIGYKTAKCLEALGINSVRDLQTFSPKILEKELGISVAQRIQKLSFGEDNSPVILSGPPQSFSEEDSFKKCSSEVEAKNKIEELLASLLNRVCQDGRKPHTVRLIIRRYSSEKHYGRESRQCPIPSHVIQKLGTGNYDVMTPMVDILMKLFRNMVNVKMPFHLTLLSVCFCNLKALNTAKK

hpol ι^26–446 = target: T2, hpol ι^26–446 (Homo sapiens, UniProt Q9UNA4); assay type: biochemical; conditions: for kcat: dTTP
T2 sequence (Q9UNA4 26-446): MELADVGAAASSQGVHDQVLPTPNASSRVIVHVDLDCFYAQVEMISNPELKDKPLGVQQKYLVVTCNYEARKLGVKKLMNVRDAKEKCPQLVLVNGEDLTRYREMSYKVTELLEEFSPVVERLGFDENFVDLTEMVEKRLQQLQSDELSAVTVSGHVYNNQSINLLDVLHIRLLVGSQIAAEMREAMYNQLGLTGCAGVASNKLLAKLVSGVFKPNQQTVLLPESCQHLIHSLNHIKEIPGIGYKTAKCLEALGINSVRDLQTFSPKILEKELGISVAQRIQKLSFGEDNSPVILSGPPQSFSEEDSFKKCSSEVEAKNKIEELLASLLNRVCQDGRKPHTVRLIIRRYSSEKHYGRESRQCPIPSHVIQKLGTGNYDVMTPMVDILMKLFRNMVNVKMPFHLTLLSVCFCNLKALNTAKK
Outline: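 Tripartite substrate built by annealing an unlabelled 19-mer primer, a TAMRA-labelled 10-mer reporter and a BHQ2-labelled 29-mer template (1.4:1:1.5); 50 nM substrate used. Enzyme at 5 nM in 50 mM Tris-HCl pH 8.0, 0.01% Tween-20, 2 mM DTT, 40 mM KCl, 0.25 mM MnCl₂, 25 °C. Inhibitor or DMSO present; dTTP 1–200 μM. Fluorescence (ex 525/em 598 nm) read continuously up to 60 min. Linear-phase velocities fitted to a hyperbola.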

[1] = system: DNA synthesis in cell culture; conditions: cited from earlier work

IC50 (hpol ι^1–446): 15.1 ± 2.1 µM
kcat (hpol ι^26–446; 20 μM MK886, fluorescence-based assay): 0.0733 ± 0.0017 s⁻¹
Fold decrease in kcat/KM,dNTP (hpol ι^26–446; 20 μM MK886 vs no inhibitor): 1.6
kcat (hpol ι^26–446; 40 μM MK886, fluorescence-based assay): 0.0717 ± 0.0017 s⁻¹
Fold decrease in kcat/KM,dNTP (hpol ι^26–446; 40 μM MK886 vs no inhibitor): 2.1
kcat (hpol ι^26–446; 60 μM MK886, fluorescence-based assay): 0.0683 ± 0.0033 s⁻¹
Fold decrease in kcat/KM,dNTP (hpol ι^26–446; 60 μM MK886 vs no inhibitor): 2.4
mechanism of inhibition of DNA polymerase activity (hpol ι^26–446; fluorescence-based assay, diminished kcat and increased KM,dNTP): mixed-type inhibition
Compound: CC(C)c1ccc2c(c1)c(SC(C)(C)C)c(CC(C)(C)C(=O)O)n2Cc1ccc(Cl)cc1 [MK886, 3-[1-(4-chlorobenzyl)-3-t-butyl-thio-5-isoproylindol-2-yl]-2,2-dimethylpropanoic acid]
concentration at which DNA synthesis/replication is inhibited [1]: ≥ 1 µM
